Consider six molecules from ChEMBL document CHEMBL1157464, “1-[(3-Aryloxy-3-aryl)propyl]-1H-imidazoles, new imidazoles with potent activity against Candida albicans and dermatophytes. Synthesis, structure-activity relationship, and molecular modeling studies” (J Med Chem, 2008).

In brackets after ≈: the same amount, converted by molar mass.

In data set [1] the test system is Candida parapsilosis. Put plainly: Antifungal activity against Candida parapsilosis ATCC 22019 at 35 degC after 48 hrs by broth microdilution test. The format is functional. The settings on record: for MFC: read-out: MFC. Summed up: (§1)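 Broth microdilution per NCCLS M27-A2. Stocks in 100% DMSO, diluted in RPMI 1640 with 0.165 M MOPS at pH 7.0; final range 0.25–128 µg/mL. Inoculum 1000–5000 cells/mL from SDA subcultures. […] C. parapsilosis ATCC22019 served as QC strain.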
For orientation: In broth dilution the organism is exposed to a series of concentrations in liquid medium.

The subject of data set [2] is Candida albicans. Put plainly: Antifungal activity against Candida albicans ATCC 10261 at 35 degC after 48 hrs by broth microdilution test. The class given is functional. To be noted: for MIC50: read-out: MIC50. The method, boiled down: as §1
Data set [3] concerns Candida albicans. Put plainly: Antifungal activity against Candida albicans ATCC 10261 at 35 degC after 48 to 96 hrs by broth microdilution test. The class given is functional. Summed up: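 Minimal fungicidal concentration for Candida. […] MFC is the lowest concentration allowing fewer than two colonies (99% killing).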
The nature of data set [4]: Cytotoxicity against human U937 cells assessed as reduction of cell viability after 24 hrs by MTT assay. The class given is cell-based, U-937. Summed up:
(§2)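 U937 and K562 cells, from ATCC, plated at 5 × 10^4/mL in phenol-red-free RPMI-1640 with 20% FBS and penicillin/streptomycin. Compounds added 2 h later at 25–100 µg/mL, then 24 h at 37 °C. MTT at 1 mg/mL for 3 h, formazan dissolved in isopropanol with 0.1 N HCl, absorbance read at 570 nm. CC50 is the concentration reducing viability by 50% versus the drug-free control.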
For orientation: Tetrazolium assays rely on reduction of a dye to a coloured formazan, in cell work by metabolically active cells.

Data set [5] in a line: Cytotoxicity against human K562 cells after assessed as reduction of cell viability 24 hrs by MTT assay. The class given is cell-based. The method, boiled down:
as §2

For data set [6], the system named is Arthrodermataceae. Put plainly: Antifungal activity against dermatophytes at 28 degC after 7 days by broth microdilution test. The format is functional. The settings on record: 168 h. Summed up:
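Ten clinical isolates (two M. canis, five M. gypseum, three T. mentagrophytes) tested by NCCLS M38-A broth microdilution in MOPS-buffered RPMI 1640, pH 7.0, over 0.25–128 µg/mL. Conidial/hyphal suspension from PDA slants (28 °C, 7 days) adjusted to 65–70% transmittance at OD530, then diluted 1:50.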

Data set [7] concerns Arthrodermataceae. Put plainly: Antifungal activity against dermatophytes at 28 degC after 5 days by broth microdilution test. To be noted: for MFC: Arthrodermataceae.
The subject of data set [8] is Arthrodermataceae. Put plainly: Antifungal activity against dermatophytes at 28 degC after 48 to 96 hrs by broth microdilution test.
For data set [9], the system named is Candida albicans. Put plainly: Antifungal activity against fluconazole-resistant Candida albicans isolated from oropharyngeal or vaginal disease patient after 48 hrs by broth microdilution test. The class given is functional.
The test system of data set [10] is Candida albicans. Nature of the data set: Antifungal activity against fluconazole-sensitive Candida albicans Fe40 at 35 degC after 48 hrs by broth microdilution test. The format is functional. The method, boiled down:
as §1

The mark [11] stands for this setting: Lodderomyces parapsilosis, ATCC 22019, 48 h.
The mark [12] stands for this setting: Lodderomyces parapsilosis, ATCC 22019, 48 h, read-out: MIC.
The mark [13] stands for this setting: Candida albicans, ATCC 10261, 48 h, read-out: MIC.
[14] abbreviates: Candida albicans, ATCC 10261, 48 h.
[15] abbreviates: Candida albicans, ATCC 10261, 48 h, read-out: MIC90.
Where [16] appears, read: Candida albicans, ATCC 10261, read-out: MFC.

With `Cc1ccc(C(CCn2ccnc2)Oc2ccc(Cl)cc2Cl)cc1` (stereo unspecified), the values for the MFC in data set [1] (setting [11]), in [3] (setting [16]) and in data set [7] were 4 mg/L (≈ 11.1 µM), 8.4 mg/L (≈ 23.3 µM) and 24 mg/L (≈ 66.4 µM), respectively. The MIC came out at 1 mg/L (≈ 2.77 µM) in data set [1] (setting [12]), 3.15 mg/L (≈ 8.72 µM) in [2] (setting [13]) and 12 mg/L (≈ 33.2 µM) in data set [6]. Further, the MIC50 in data set [2] (setting [14]) came out at 4 mg/L (≈ 11.1 µM); in [6], 8 mg/L (≈ 22.1 µM). The values for the MIC90 in data set [2] (setting [15]) and in [6] were 4 mg/L (≈ 11.1 µM) and 16 mg/L (≈ 44.3 µM), respectively. In addition, the MFC50 in [3] was found to be 8 mg/L (≈ 22.1 µM); in data set [8], 16 mg/L (≈ 44.3 µM). Further, the MFC90 in [3] was determined as 16 mg/L (≈ 44.3 µM); in data set [7] it was 32 mg/L (≈ 88.6 µM). Further, the figures for the CC50 at 24 h in data set [4] and in data set [5] were 150 µM and 97 µM, respectively.

`Clc1ccc(C(CCn2ccnc2)Oc2c(Cl)cccc2Cl)cc1` (stereo unspecified): the MFC was 4 mg/L (≈ 10.5 µM) in data set [1] (setting [11]) and 14.7 mg/L (≈ 38.5 µM) in data set [3] (setting [16]). The MIC turned out to be 1 mg/L (≈ 2.62 µM) in data set [1] (setting [12]), 5 mg/L (≈ 13.1 µM) in data set [2] (setting [13]), 6.8 mg/L (≈ 17.8 µM) in data set [9] and 2 mg/L (≈ 5.24 µM) in data set [10]. Besides, the MIC50 in data set [2] (setting [14]) was 2 mg/L (≈ 5.24 µM). In addition, in data set [2] (setting [15]), the MIC90 was found to be 8 mg/L (≈ 21 µM). The molecule further came in with an MFC50 in data set [3] of 8 mg/L (≈ 21 µM). This molecule gave an MFC90 in [3] of 16 mg/L (≈ 41.9 µM). In addition, the CC50 at 24 h is 271 µM in [4] and 135 µM in [5].

`Clc1ccc(OC(CCn2ccnc2)c2ccccc2)c(Cl)c1` (racemic): the MIC was 2 mg/L (≈ 5.76 µM) in [1]; 5.3 mg/L (≈ 15.3 µM) in [2]; 7.2 mg/L (≈ 20.7 µM) in data set [9]; 2 mg/L (≈ 5.76 µM) in [10]; 9.2 mg/L (≈ 26.5 µM) in data set [6]. In addition, the values for the MFC in data set [1] (setting [11]), in [3] and in [7] were 8 mg/L (≈ 23 µM), 11.4 mg/L (≈ 32.8 µM) and 28.8 mg/L (≈ 82.9 µM), respectively. Besides, the MIC90 in [2] and in [6] was 8 mg/L (≈ 23 µM) throughout. For the same molecule, the MIC50 in data set [2] (setting [14]) and in [6] was 8 mg/L (≈ 23 µM) throughout. For the same molecule, the MFC50 in data set [3] came out at 8 mg/L (≈ 23 µM); in data set [8] it was 16 mg/L (≈ 46.1 µM). The MFC90 was 16 mg/L (≈ 46.1 µM) in data set [3] and 32 mg/L (≈ 92.2 µM) in data set [7]. Also, the CC50 at 24 h in [4] amounted to 166 µM; in [5] it was 121 µM.

`Cc1ccc(OC(CCn2ccnc2)c2ccccc2)cc1` (racemic): the values for the minimal fungicidal concentration (MFC) in data set [1] (setting [11]), in data set [3] and in data set [7] were 16 mg/L (≈ 54.7 µM), 13.6 mg/L (≈ 46.5 µM) and 28.8 mg/L (≈ 98.5 µM), respectively. For the same molecule, the figures for the MIC in data set [1] (setting [12]), in data set [2] and in data set [6] were 2 mg/L (≈ 6.84 µM), 9.4 mg/L (≈ 32.1 µM) and 17.2 mg/L (≈ 58.8 µM), respectively. Also, the values for the MIC90 in [2] and in data set [6] were 16 mg/L (≈ 54.7 µM) and 32 mg/L (≈ 109 µM), respectively. Moreover, the MIC50 turned out to be 8 mg/L (≈ 27.4 µM) in data set [2] (setting [14]) and 16 mg/L (≈ 54.7 µM) in data set [6]. In addition, the MFC50 in data set [3] came out at 16 mg/L (≈ 54.7 µM); in data set [8] it was 32 mg/L (≈ 109 µM). Further, the MFC90 was 16 mg/L (≈ 54.7 µM) in [3] and 32 mg/L (≈ 109 µM) in data set [7]. Further, the CC50 at 24 h in data set [4] is 141 µM; in [5], 95.9 µM.

`c1ccc(OC(CCn2ccnc2)c2ccccc2)cc1` (stereo unspecified): the MFC in data set [1] (setting [11]) was 32 mg/L (≈ 115 µM); in data set [3] (setting [16]), 83.2 mg/L (≈ 299 µM); in [7], 56.5 mg/L (≈ 203 µM). For the same molecule, the values for the MIC in data set [1] (setting [12]), in [2] (setting [13]) and in [6] were 16 mg/L (≈ 57.5 µM), 62.7 mg/L (≈ 225 µM) and 24.1 mg/L (≈ 86.6 µM), respectively. The MIC50 in data set [2] (setting [14]) is 32 mg/L (≈ 115 µM); in data set [6], 16 mg/L (≈ 57.5 µM). Besides, the MIC90 in [2] (setting [15]) worked out at 128 mg/L (≈ 460 µM); in data set [6] it was 32 mg/L (≈ 115 µM). Besides, the MFC50 in data set [3] and in data set [8] was 64 mg/L (≈ 230 µM) in each case. Further, the MFC90 in data set [3] is 128 mg/L (≈ 460 µM); in data set [7] it was 64 mg/L (≈ 230 µM). The CC50 at 24 h stood at 201 µM in data set [4] and 220 µM in data set [5].

On to `Fc1ccc(C(CCn2ccnc2)Oc2ccc(Cl)cc2Cl)cc1` (stereo unspecified), for which the MFC was 4 mg/L (≈ 11 µM) in data set [1] (setting [11]), 6.9 mg/L (≈ 18.9 µM) in data set [3] (setting [16]) and 41 mg/L (≈ 112 µM) in data set [7]. Moreover, the minimal inhibitory concentration (MIC) in data set [1] (setting [12]) was determined as 0.5 mg/L (≈ 1.37 µM); in data set [2] (setting [13]), 2.9 mg/L (≈ 7.94 µM); in data set [9], 5.6 mg/L (≈ 15.3 µM); in data set [10], 2 mg/L (≈ 5.48 µM); in [6], 13.5 mg/L (≈ 37 µM). Further, the MIC50 in [2] (setting [14]) is 4 mg/L (≈ 11 µM); in [6], 16 mg/L (≈ 43.8 µM). The MIC90 was 4 mg/L (≈ 11 µM) in data set [2] (setting [15]) and 16 mg/L (≈ 43.8 µM) in data set [6]. Further, the values for the MFC50 in data set [3] and in data set [8] were 8 mg/L (≈ 21.9 µM) and 32 mg/L (≈ 87.6 µM), respectively. The MFC90 in [3] turned out to be 8 mg/L (≈ 21.9 µM); in data set [7], 64 mg/L (≈ 175 µM). Also, the CC50 at 24 h stood at 120 µM in [4] and 74.2 µM in data set [5].

What is called MFC is the smallest concentration meeting the test's criterion for killing the fungus. Broadly, the MIC is the lowest concentration that inhibits growth of the organism. One may read the MIC50 as the lowest concentration that inhibits either 50% of growth or 50% of the strains tested, depending on the study. Broadly, the MIC90 is an inhibitory concentration at the 90% level, which refers to growth in some studies and to a panel of isolates in others. A word on the CC50: it is the concentration that lowers cell viability or growth by half.
